Key:
[1] = target: Human immunodeficiency virus type 1 protease (Human immunodeficiency virus 1, UniProt Q72874); experiment: In vitro inhibition of HIV-1 protease.
Outline: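 HPLC-monitored cleavage of peptide H2N-Val-Ser-Gln-Asn-(β-naphthylalanine)-Pro-Ile-Val-OH (0.45 mM final) by purified recombinant HIV-1 protease (1-10 nM final; E. coli maltose-binding-protein fusion, cleaved off, 99% pure). Buffer 50 mM sodium acetate, 1 mg/mL BSA, pH 5.5; DMSO stock. 30 min at 37 °C, quenched with phosphoric acid. Screened at 0.1, 1, 10 μM, then IC50 from five concentrations.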

[2] = test system: Human immunodeficiency virus 1; experiment: Inhibition of viral replication by XTT endpoint; assay type: functional; settings: read-out: ED50 (the source's name)
Outline: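 CEM-SS cells (5000/well) in RPMI with 10% fetal calf serum infected with HIV-1 RF at multiplicity 0.04; compound from DMSO stock, final DMSO at most 0.125%. After 6 days at 37 °C, XTT/PMS added for 4 h; formazan read at 450 nm against 650 nm reference. ED50 = concentration restoring formazan in infected cells to 50% of control cells; mean of two determinations.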

[3] = test system: Human immunodeficiency virus 1; experiment: The concentration was measured on HIV-1 IIIB virus; assay type: functional; settings: read-out: ED50 (the source's name)
Outline: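 Human PBMCs, PHA-stimulated, infected with HIV-1 IIIB at m.o.i. 0.001–0.02 and kept with graded compound. Half the medium was replaced with fresh compound-containing medium on day 3. p24 in supernatant measured by ELISA at day 7; ED50 = dose giving 50% p24 reduction relative to control wells; n = 2.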

[4] = The oral bioavailability was measured on rats after oral administration; assay type: ADME, organism-based; settings: rat, in vivo, read-out: Bioavailabiility
Outline: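 Male Sprague-Dawley rats (200-350 g), jugular cannula placed the day before, fasted overnight, water ad libitum. [3H]-labelled compound 1.3 μmol/kg iv and po (n = 3 per route, TLRC plasma assay), or unlabelled 9 μmol/kg iv and 22 μmol/kg oral (n = 2 per route, LC/MS/MS). Dosing was iv in ethanol over 5 min and oral by gavage as 0.2% CMC suspension or ethanol solution.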

Pepsin A = Pepsin A (Sus scrofa, UniProt P00791); experiment: The inhibitory concentration value was measured on porcine pepsin at 31000 nM
Outline: (§1)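 Spectrophotometric assay at 37 °C in 0.1 M formate, pH 3, with chromogenic peptide H-Pro-Thr-Glu-Phe-p-nitro-Phe-Arg-Leu-OH at 0.32 mM final. Reaction started with enzyme: 0.36 units of human liver cathepsin D or 0.03 units of porcine stomach pepsin. Absorbance at 310 nm followed for 20 min; buffer-only controls; highest concentration tested 31000 nM.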

[5] = test system: Human immunodeficiency virus 2; experiment: The concentration was measured on HIV-2CBL-20 virus; assay type: functional; settings: read-out: ED50 (the source's name)
Outline: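 HIV-2 CBL-20 infection of CEM-SS cells (5000/well) at multiplicity 0.04, in RPMI with 10% fetal calf serum; final DMSO at most 0.125%. Incubated 6 days at 37 °C, 5% CO2, then 4 h with XTT/PMS; absorbance at 450 nm (650 nm reference). ED50 from formazan relative to uninfected controls; n = 7.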

[6] = The biological half life (t1/2) was measured on rats after intravenous administration; assay type: ADME, organism-based; settings: rat, in vivo
Outline: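 Male Sprague-Dawley rats (200–350 g), jugular-cannulated, fasted overnight, given an ethanol solution infused iv over 5 min: [3H] compound at 1.3 μmol/kg (n = 3) or unlabeled at 9 μmol/kg (n = 2). Plasma measured by radio-TLC or LC/MS/MS. Half-life by model-independent analysis; mean ± SEM, n = 5.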

Renin = target: T1, Renin (Homo sapiens, UniProt P00797); experiment: The inhibitory concentration value was measured on Human renin at 100000 nM
T1 sequence (P00797 whole entry): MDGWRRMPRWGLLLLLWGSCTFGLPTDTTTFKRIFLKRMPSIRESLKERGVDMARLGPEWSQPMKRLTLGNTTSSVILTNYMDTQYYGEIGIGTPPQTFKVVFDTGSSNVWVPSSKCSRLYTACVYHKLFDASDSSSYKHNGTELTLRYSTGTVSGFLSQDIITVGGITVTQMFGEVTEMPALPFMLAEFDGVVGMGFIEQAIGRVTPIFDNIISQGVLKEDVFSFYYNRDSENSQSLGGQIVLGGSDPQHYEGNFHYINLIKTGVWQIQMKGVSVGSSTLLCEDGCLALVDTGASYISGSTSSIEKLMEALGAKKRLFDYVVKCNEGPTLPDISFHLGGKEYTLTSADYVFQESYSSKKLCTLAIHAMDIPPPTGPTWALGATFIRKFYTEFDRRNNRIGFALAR

[7] = The maximum plasma concentration was measured on rats after oral administration; assay type: ADME, organism-based; parameters: route oral; settings: rat
Outline: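 Fasted male Sprague-Dawley rats dosed by gavage as a suspension in 0.2% carboxymethyl cellulose or an ethanol solution: [3H] compound at 1.3 μmol/kg (n = 3) or unlabeled at 22 μmol/kg (n = 2). Plasma quantified by thin-layer radiochromatography (LLOQ 1 nM) or LC/MS/MS (LLOQ 10 nM). Cmax given as mean ± SEM, n = 5.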

Cathepsin D = Cathepsin D (Homo sapiens, UniProt P07339); experiment: The inhibitory concentration value was measured on Human cathepsin D at 31000 nM; outline: as §1
Sequence of Cathepsin D (P07339 65-162 limits assumed): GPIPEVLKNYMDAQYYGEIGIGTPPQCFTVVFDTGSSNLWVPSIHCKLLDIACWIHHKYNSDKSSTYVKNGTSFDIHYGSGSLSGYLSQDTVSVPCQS
Sequence of Cathepsin D (P07339 169-412 limits assumed): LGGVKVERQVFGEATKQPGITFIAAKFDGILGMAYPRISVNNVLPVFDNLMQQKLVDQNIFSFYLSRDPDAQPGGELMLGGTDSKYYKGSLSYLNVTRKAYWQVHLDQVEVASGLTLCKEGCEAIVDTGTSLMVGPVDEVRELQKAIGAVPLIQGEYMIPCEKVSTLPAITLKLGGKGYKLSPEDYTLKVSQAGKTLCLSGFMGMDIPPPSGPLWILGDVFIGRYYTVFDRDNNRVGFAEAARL

Sequence of Pepsin A (P00791 whole entry): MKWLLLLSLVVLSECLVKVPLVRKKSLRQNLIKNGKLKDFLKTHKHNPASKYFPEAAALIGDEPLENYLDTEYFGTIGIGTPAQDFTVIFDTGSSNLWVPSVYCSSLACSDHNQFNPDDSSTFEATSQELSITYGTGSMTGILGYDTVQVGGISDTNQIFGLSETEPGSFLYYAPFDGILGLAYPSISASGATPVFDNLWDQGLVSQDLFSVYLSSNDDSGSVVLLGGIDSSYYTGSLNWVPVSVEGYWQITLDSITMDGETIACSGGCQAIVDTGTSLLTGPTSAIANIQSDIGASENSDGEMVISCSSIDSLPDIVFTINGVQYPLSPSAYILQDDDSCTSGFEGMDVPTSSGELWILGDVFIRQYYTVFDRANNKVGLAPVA

| Compound | IC50 [1] | EC50 [2] | other results |
| --- | --- | --- | --- |
| CC(C)(C)OC(=O)N[C@H](CCNC[C@@H](O)[C@H](Cc1ccccc1)NC(=O)OC(C)(C)C)Cc1ccccc1 | 2.9 µM |  |  |
| CO[C@H](CNC[C@@H](O)[C@H](Cc1ccccc1)NC(=O)OC(C)(C)C)[C@H](Cc1ccccc1)NC(=O)OC(C)(C)C | > 10 µM |  |  |
| CC(C)(C)OC(=O)N[C@@H](Cc1ccccc1)[C@H](O)CNC[C@H](O)[C@H](Cc1ccccc1)NC(=O)OC(C)(C)C | 4.5 µM |  |  |
| CC(C)(C)CC(=O)N[C@@H](Cc1ccccc1)[C@H](O)CNC[C@@H](O)[C@H](Cc1ccccc1)NC(=O)OC(C)(C)C | 4 µM | 1200 nM |  |
| CN(C(=O)OC(C)(C)C)[C@@H](Cc1ccccc1)[C@H](O)CNC[C@@H](O)[C@H](Cc1ccccc1)NC(=O)OC(C)(C)C | 8.5 µM | > 3000 nM |  |
| CC(C)(C)NC(=O)N[C@@H](Cc1ccccc1)[C@H](O)CNC[C@@H](O)[C@H](Cc1ccccc1)NC(=O)OC(C)(C)C | 0.4 µM | 160 nM |  |
| CC(C)(C)OC(=O)N[C@@H](Cc1ccccc1)[C@H](O)CNC[C@@H](O)[C@H](Cc1ccccc1)NC(=O)OC(C)(C)C | 0.125 µM | 80 nM | EC50 [3]: 25 nM; bioavailability [4]: 40%; IC50 (Pepsin A): > 31 µM; EC50 [5]: 170 nM; half-life [6]: 252 min; IC50 (Renin): > 100 µM; Cmax [7]: 240 nM; IC50 (Cathepsin D): > 31 µM |
| O=C(N[C@@H](Cc1ccccc1)[C@H](O)CNC[C@@H](O)[C@H](Cc1ccccc1)NC(=O)OCc1ccccc1)OCc1ccccc1 | 3.4 µM | > 5000 nM |  |
| CC(C)OC(=O)N[C@@H](Cc1ccccc1)[C@H](O)CNC[C@@H](O)[C@H](Cc1ccccc1)NC(=O)OC(C)C | 0.9 µM | 1000 nM |  |
| CC(C)(C)OC(=O)NC(CC1CCCCC1)[C@H](O)CNC[C@@H](O)C(CC1CCCCC1)NC(=O)OC(C)(C)C (stereo not given in full) | 0.8 µM | 660 nM |  |
| CC(C)(C)OC(=O)N[C@@H](Cc1ccccc1)[C@H](O)COC[C@@H](O)[C@H](Cc1ccccc1)NC(=O)OC(C)(C)C | > 10 µM |  |  |
| CC(C)(C)OC(=O)NC(Cc1ccc(O)cc1)[C@H](O)CNC[C@@H](O)[C@H](Cc1ccccc1)NC(=O)OC(C)(C)C (stereo not given in full) | 0.1 µM | 60 nM |  |
| CC(C)(C)OC(=O)NC(CCc1ccccc1)[C@H](O)CNC[C@@H](O)[C@H](Cc1ccccc1)NC(=O)OC(C)(C)C (stereo not given in full) | 0.5 µM | 690 nM |  |
| CC(C)(C)COC(=O)N[C@@H](Cc1ccccc1)[C@H](O)CNC[C@@H](O)[C@H](Cc1ccccc1)NC(=O)OCC(C)(C)C | 6 µM |  |  |
| CN(CC(O)[C@H](Cc1ccccc1)NC(=O)OC(C)(C)C)C[C@@H](O)[C@H](Cc1ccccc1)NC(=O)OC(C)(C)C (stereo not given in full) | > 10 µM |  |  |
| CC(C)(C)OC(=O)N[C@@H](Cc1ccccc1)[C@@H](O)CNCC(O)[C@@H](Cc1ccccc1)NC(=O)OC(C)(C)C (stereo not given in full) | > 10 µM |  |  |
| CC(C)(C)OC(=O)N[C@@H](Cc1ccccc1)[C@@H](O)CNC[C@H](O)[C@H](Cc1ccccc1)NC(=O)OC(C)(C)C | > 10 µM |  |  |
| CC(C)(C)OC(=O)N[C@@H](Cc1ccccc1)[C@H](O)CNC[C@@H](O)[C@H](Cc1ccccc1)NC(=O)SC(C)(C)C | 0.7 µM | 800 nM |  |
| CC(C)(C)OC(=O)N[C@@H](Cc1ccccc1)[C@H](O)CNC[C@H](O)[C@@H](Cc1ccccc1)NC(=O)OC(C)(C)C | > 10 µM |  |  |
| CC(C)(C)OC(=O)N[C@@H](Cc1ccccc1)[C@H](O)CNC[C@@H](O)[C@@H](Cc1ccccc1)NC(=O)OC(C)(C)C | 10 µM |  |  |
| CCC(C)C(NC(=O)OC(C)(C)C)[C@H](O)CNC[C@@H](O)C(NC(=O)OC(C)(C)C)[C@@H](C)CC (single isomer, unassigned) | 4.5 µM | 5300 nM |  |

From ChEMBL document CHEMBL1127539, “Aminodiol HIV protease inhibitors. 1. Design, synthesis, and preliminary SAR” (J Med Chem, 1994)
